{"data": "Experimental data collected from several papers", "target": "Platelet-derived growth factor receptor beta (PDGFRB, Homo sapiens, UniProt P09619)"}
{"SMILES": "O=C(Nc1cnc(Oc2ccc(F)cc2)nc1)N1CCc2ncccc2[C@@H]1c1ccc(F)cc1", "test": "cell-free assay, competition with immobilised ligand", "conditions": "1 µM", "remaining binding": "100%"}
{"SMILES": "COc1cnc(Nc2cccc(S(N)(=O)=O)c2)nc1N1CCN(c2ccccc2)C(=O)C1", "test": "binding, competition with immobilised ligand", "conditions": "1 µM", "remaining binding": "94%"}
{"SMILES": "CN(C)c1nccc(-c2cnc3ncccn23)n1", "test": "binding", "conditions": "1 µM", "remaining binding": "90%"}
{"SMILES": "Cc1cnc(Nc2ccc(C(=O)N3CCC(N4CCCC4)CC3)cc2)nc1-c1cc2ccccc2s1", "test": "binding, competition with immobilised ligand", "conditions": "1 µM", "remaining binding": "0.4%"}
{"SMILES": "CC(=O)N1CCC(c2ccc(C(=O)NC(=N)N)cc2C(F)(F)F)CC1", "test": "cell-free assay, competition with immobilised ligand", "conditions": "1 µM", "remaining binding": "100%"}
{"SMILES": "CN(C)c1nccc(-c2cnn3ncccc23)n1", "test": "binding", "conditions": "1 µM", "remaining binding": "100%"}
{"SMILES": "Cc1cc(-n2nc(Cc3cc(F)cc(C(F)(F)F)c3)nc2C)ccc1C(N)=O", "test": "cell-free assay, competition with immobilised ligand", "conditions": "1 µM", "remaining binding": "98%"}
{"SMILES": "Nc1ncc2c(n1)-c1c([nH]c3ccc(C#CC4CC4)cc13)CCCC2", "test": "binding, competition with immobilised ligand", "conditions": "1 µM", "remaining binding": "100%"}
{"SMILES": "N[C@@H]1CCN(c2nccc(-c3cnn4ncccc34)n2)C1", "test": "binding", "conditions": "1 µM", "remaining binding": "100%"}
{"SMILES": "CCN(CC)CCCCNc1ncc2cc(-c3cc(OC)cc(OC)c3)c(NC(=O)NC(C)(C)C)nc2n1", "test": "cell-free assay, competition with immobilised ligand", "conditions": "1 µM", "remaining binding": "38%"}
{"SMILES": "O=C(NCCCN1CCOCC1)c1ccc(Nc2nccc(-c3cc4ccccc4s3)n2)cc1", "test": "binding, competition with immobilised ligand", "conditions": "1 µM", "remaining binding": "13%"}
{"SMILES": "C[C@@H]1CN(c2ccc3ncc(-c4ccc5[nH]nc(C6CC6)c5c4)n3n2)C[C@H](C)O1", "test": "binding, competition with immobilised ligand", "conditions": "50 nM", "remaining binding": "87%"}
{"SMILES": "FC(F)(F)c1ccc2c(c1)nc(-c1cccnc1)n2C1CC1", "test": "cell-free assay, competition with immobilised ligand", "conditions": "1 µM", "remaining binding": "100%"}
{"SMILES": "O=C(NCC1CCOCC1)c1n[nH]cc1NC(=O)c1c(F)cccc1F", "test": "binding, competition with immobilised ligand", "conditions": "1 µM", "remaining binding": "99%"}
{"SMILES": "CN(c1nccc(-c2cnn3ncccc23)n1)C1CC1", "test": "binding", "conditions": "1 µM", "remaining binding": "98%"}
{"SMILES": "CC(C)(C)c1ccc(-c2nc(CBr)nn2-c2cccc(O)c2)cc1", "test": "cell-free assay, competition with immobilised ligand", "conditions": "10 µM", "remaining binding": "86%"}
{"SMILES": "N#CC1(c2ccccn2)CCN(Cc2cc(C(=O)N3CCCC3)c(=O)n3ccccc23)CC1", "test": "cell-free assay, competition with immobilised ligand", "conditions": "1 µM", "remaining binding": "86%"}
{"SMILES": "COc1ncc2cc3ccccc3nc2c1C#N", "test": "cell-free assay, competition with immobilised ligand", "conditions": "5 µM", "remaining binding": "97%"}
{"SMILES": "c1cncc(-c2cccc(Nc3nccc(NC4CCCCC4)n3)c2)c1", "test": "binding, competition with immobilised ligand", "conditions": "10 µM", "remaining binding": "0%"}
{"SMILES": "CCOCCn1cc(C(=O)Nc2ccc(-n3nc(-c4cccnc4)cc3C(F)(F)F)cn2)ccc1=O", "test": "cell-free assay, competition with immobilised ligand", "conditions": "1 µM", "remaining binding": "88%"}
{"SMILES": "CC1CCCN1c1nccc(-c2cnn3ncccc23)n1 (stereo not shown)", "test": "binding", "conditions": "1 µM", "remaining binding": "100%"}
{"SMILES": "COc1ccc2c(c1)O[C@@H](c1ccc(OC)c(OC)c1)C[C@H]2NC(=O)C1(c2ccc3c(c2)OC(F)(F)O3)CC1", "test": "cell-free assay, competition with immobilised ligand", "conditions": "1 µM", "remaining binding": "100%"}
{"SMILES": "O=C(c1ccc(Nc2ncc(Cl)c(-c3cc4ccccc4s3)n2)cc1)N1CCC(N2CCCC2)CC1", "test": "binding, competition with immobilised ligand", "conditions": "1 µM", "remaining binding": "1.9%"}
{"SMILES": "COc1ccnn2ncc(-c3ccnc(N(C)C)n3)c12", "test": "binding", "conditions": "1 µM", "remaining binding": "100%"}
{"SMILES": "CNC(=O)Nc1ccc2c(c1)[C@@]1(CC2)OC(=O)N(CC(=O)N(Cc2ccc(F)cc2)[C@@H](C)C(F)(F)F)C1=O", "test": "cell-free assay, competition with immobilised ligand", "conditions": "1 µM", "remaining binding": "87%"}
